Data from ChEMBL document CHEMBL4689842, “EUbOPEN Chemogenomics Library wave 1” (2021).

Test system: HEK-293T
Assay: Multiplex assay against HEK293T;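 on Population Tubulin-Different-Phenotype (%): share of the cells with healthy nuclei that show this phenotype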
Assay type: toxicity, cell-based
Details: human
In short: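 Imaging took place on a CQ1 microscope at 37°C and 5% CO2 once compound had been added to live cells stained at seeding with Hoechst33342, BioTracker Green Microtubule Cytoskeleton Dye, MitoTracker Red and Annexin V Alexa Fluor 680. CellPathfinder machine-learning gating classed cells as Hoechst high-intensity objects or normal cells, classed normal cells as having healthy, pyknosed or fragmented nuclei, and classed pyknosed cells as mitotic or apoptotic. Tubulin, mitochondrial-mass and membrane-permeability phenotypes are per cents of the healthy-nucleus cells.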

[1] = 12 h, 1 µM, compound concentration 1 uM, replicate 1
[2] = 12 h, 1 µM, compound concentration 1 uM, replicate 2
[3] = 12 h, 10 µM, compound concentration 10 uM, replicate 1
[4] = 12 h, 10 µM, compound concentration 10 uM, replicate 2
[5] = 24 h, 1 µM, compound concentration 1 uM, replicate 1
[6] = 24 h, 1 µM, compound concentration 1 uM, replicate 2
[7] = 24 h, 10 µM, compound concentration 10 uM, replicate 1
[8] = 24 h, 10 µM, compound concentration 10 uM, replicate 2
[9] = 48 h, 1 µM, compound concentration 1 uM, replicate 1
[10] = 48 h, 1 µM, compound concentration 1 uM, replicate 2
[11] = 48 h, 10 µM, compound concentration 10 uM, replicate 1
[12] = 48 h, 10 µM, compound concentration 10 uM, replicate 2

`Cc1nc(-c2ccc(-c3ccc(C(=O)N4CCc5cc6c(cc54)C4(CCN(C)CC4)CO6)cc3)c(C)c2)no1` [SB-224289] was tested. Which “Population Apoptotic (%)” value [1] did it give?
The value was 59%.

And the “Population Fragmented Nuclei (%)” value [1]?
The value was 17%.

And the “Population Hoechst High Intensity Objects (%)” value [1]?
The value was 14%.

And the “Population Membrane Permeable-Phenotype (%)” value [1]?
The value was 2%.

What about the “Population Mitochondria Different-Phenotype (%)” value [1] of the same compound?
Its value is 94%.

What about the “Population Mitotic Cells (%)” value [1] of the same compound?
Its value is 40%.

And the “Population Normal (%)” value [1]?
Its value is 85%.

And the “Population Pyknosed Nuclei (%)” value [1]?
Its value is 48%.

What about the “Population Tubulin-Different-Phenotype (%)” value [1] of the same compound?
Its value is 82%.

And the “Total Cell Count” value [1]?
The value was 225.

What about the “Population Apoptotic (%)” value [2] of the same compound?
The value was 24%.

And the “Population Fragmented Nuclei (%)” value [2]?
Its value is 4%.

What about the “Population Healthy Nuclei (%)” value [2] of the same compound?
Its value is 34%.

And the “Population Hoechst High Intensity Objects (%)” value [2]?
Its value is 3%.

What about the “Population Membrane Permeable-Phenotype (%)” value [2] of the same compound?
The value was 12%.

And the “Population Mitochondria Different-Phenotype (%)” value [2]?
The value was 75%.

What about the “Population Mitotic Cells (%)” value [2] of the same compound?
Its value is 75%.

And the “Population Normal (%)” value [2]?
The value was 96%.

What about the “Population Pyknosed Nuclei (%)” value [2] of the same compound?
The value was 60%.

What about the “Population Tubulin-Different-Phenotype (%)” value [2] of the same compound?
The value was 66%.

What about the “Total Cell Count” value [2] of the same compound?
The value was 194.

And the “Population Apoptotic (%)” value [3]?
Its value is 87%.

And the “Population Fragmented Nuclei (%)” value [3]?
The value was 8%.

What about the “Population Healthy Nuclei (%)” value [3] of the same compound?
Its value is 22%.

What about the “Population Hoechst High Intensity Objects (%)” value [3] of the same compound?
The value was 15%.

And the “Population Membrane Permeable-Phenotype (%)” value [3]?
The value was 0%.

What about the “Population Mitochondria Different-Phenotype (%)” value [3] of the same compound?
Its value is 98%.

And the “Population Mitotic Cells (%)” value [3]?
The value was 12%.

And the “Population Normal (%)” value [3]?
Its value is 84%.

And the “Population Pyknosed Nuclei (%)” value [3]?
Its value is 68%.

What about the “Population Tubulin-Different-Phenotype (%)” value [3] of the same compound?
Its value is 98%.

And the “Total Cell Count” value [3]?
Its value is 320.

What about the “Population Apoptotic (%)” value [4] of the same compound?
The value was 88%.

What about the “Population Fragmented Nuclei (%)” value [4] of the same compound?
The value was 3%.

And the “Population Healthy Nuclei (%)” value [4]?
The value was 16%.

What about the “Population Hoechst High Intensity Objects (%)” value [4] of the same compound?
Its value is 9%.

What about the “Population Membrane Permeable-Phenotype (%)” value [4] of the same compound?
Its value is 4%.

And the “Population Mitochondria Different-Phenotype (%)” value [4]?
Its value is 95%.

And the “Population Mitotic Cells (%)” value [4]?
Its value is 11%.

And the “Population Normal (%)” value [4]?
Its value is 90%.

And the “Population Pyknosed Nuclei (%)” value [4]?
Its value is 80%.

And the “Population Tubulin-Different-Phenotype (%)” value [4]?
Its value is 85%.

What about the “Total Cell Count” value [4] of the same compound?
Its value is 141.

What about the “Population Apoptotic (%)” value [5] of the same compound?
The value was 67%.

What about the “Population Fragmented Nuclei (%)” value [5] of the same compound?
The value was 17%.

What about the “Population Healthy Nuclei (%)” value [5] of the same compound?
The value was 35%.

What about the “Population Hoechst High Intensity Objects (%)” value [5] of the same compound?
Its value is 10%.

What about the “Population Membrane Permeable-Phenotype (%)” value [5] of the same compound?
Its value is 1%.

What about the “Population Mitochondria Different-Phenotype (%)” value [5] of the same compound?
Its value is 89%.

And the “Population Mitotic Cells (%)” value [5]?
Its value is 32%.

And the “Population Normal (%)” value [5]?
Its value is 89%.

What about the “Population Pyknosed Nuclei (%)” value [5] of the same compound?
Its value is 46%.

What about the “Population Tubulin-Different-Phenotype (%)” value [5] of the same compound?
The value was 63%.

What about the “Total Cell Count” value [5] of the same compound?
Its value is 231.

What about the “Population Apoptotic (%)” value [6] of the same compound?
Its value is 33%.

What about the “Population Fragmented Nuclei (%)” value [6] of the same compound?
Its value is 4%.

What about the “Population Healthy Nuclei (%)” value [6] of the same compound?
Its value is 46%.

What about the “Population Hoechst High Intensity Objects (%)” value [6] of the same compound?
Its value is 3%.

What about the “Population Membrane Permeable-Phenotype (%)” value [6] of the same compound?
The value was 5%.

And the “Population Mitochondria Different-Phenotype (%)” value [6]?
The value was 73%.

And the “Population Mitotic Cells (%)” value [6]?
The value was 66%.

And the “Population Normal (%)” value [6]?
The value was 96%.

What about the “Population Pyknosed Nuclei (%)” value [6] of the same compound?
Its value is 48%.

What about the “Population Tubulin-Different-Phenotype (%)” value [6] of the same compound?
The value was 73%.

And the “Total Cell Count” value [6]?
Its value is 232.

What about the “Population Apoptotic (%)” value [7] of the same compound?
Its value is 92%.

What about the “Population Fragmented Nuclei (%)” value [7] of the same compound?
The value was 8%.

And the “Population Healthy Nuclei (%)” value [7]?
The value was 13%.

What about the “Population Hoechst High Intensity Objects (%)” value [7] of the same compound?
Its value is 18%.

What about the “Population Membrane Permeable-Phenotype (%)” value [7] of the same compound?
Its value is 2%.

What about the “Population Mitochondria Different-Phenotype (%)” value [7] of the same compound?
Its value is 100%.

What about the “Population Mitotic Cells (%)” value [7] of the same compound?
Its value is 7%.

What about the “Population Normal (%)” value [7] of the same compound?
Its value is 81%.

What about the “Population Pyknosed Nuclei (%)” value [7] of the same compound?
Its value is 77%.

And the “Population Tubulin-Different-Phenotype (%)” value [7]?
Its value is 100%.

What about the “Total Cell Count” value [7] of the same compound?
Its value is 316.

And the “Population Apoptotic (%)” value [8]?
Its value is 97%.

What about the “Population Fragmented Nuclei (%)” value [8] of the same compound?
The value was 5%.

What about the “Population Healthy Nuclei (%)” value [8] of the same compound?
The value was 24%.

And the “Population Hoechst High Intensity Objects (%)” value [8]?
The value was 12%.

What about the “Population Membrane Permeable-Phenotype (%)” value [8] of the same compound?
The value was 0%.

What about the “Population Mitotic Cells (%)” value [8] of the same compound?
The value was 2%.

What about the “Population Normal (%)” value [8] of the same compound?
The value was 88%.

And the “Population Pyknosed Nuclei (%)” value [8]?
The value was 70%.

What about the “Population Tubulin-Different-Phenotype (%)” value [8] of the same compound?
The value was 93%.

What about the “Total Cell Count” value [8] of the same compound?
The value was 150.

And the “Population Apoptotic (%)” value [9]?
Its value is 76%.

And the “Population Fragmented Nuclei (%)” value [9]?
Its value is 21%.

And the “Population Healthy Nuclei (%)” value [9]?
Its value is 48%.

And the “Population Hoechst High Intensity Objects (%)” value [9]?
Its value is 12%.

What about the “Population Membrane Permeable-Phenotype (%)” value [9] of the same compound?
The value was 0%.

What about the “Population Mitochondria Different-Phenotype (%)” value [9] of the same compound?
Its value is 67%.

And the “Population Mitotic Cells (%)” value [9]?
Its value is 23%.

And the “Population Normal (%)” value [9]?
The value was 87%.

What about the “Population Pyknosed Nuclei (%)” value [9] of the same compound?
Its value is 30%.

And the “Population Tubulin-Different-Phenotype (%)” value [9]?
Its value is 53%.

What about the “Total Cell Count” value [9] of the same compound?
The value was 261.

What about the “Population Apoptotic (%)” value [10] of the same compound?
The value was 25%.

And the “Population Fragmented Nuclei (%)” value [10]?
Its value is 4%.

What about the “Population Healthy Nuclei (%)” value [10] of the same compound?
The value was 72%.

What about the “Population Hoechst High Intensity Objects (%)” value [10] of the same compound?
Its value is 4%.

What about the “Population Membrane Permeable-Phenotype (%)” value [10] of the same compound?
The value was 2%.

What about the “Population Mitochondria Different-Phenotype (%)” value [10] of the same compound?
Its value is 45%.

And the “Population Mitotic Cells (%)” value [10]?
The value was 75%.

What about the “Population Normal (%)” value [10] of the same compound?
The value was 95%.

What about the “Population Pyknosed Nuclei (%)” value [10] of the same compound?
Its value is 22%.

What about the “Population Tubulin-Different-Phenotype (%)” value [10] of the same compound?
The value was 56%.

And the “Total Cell Count” value [10]?
The value was 371.

And the “Population Apoptotic (%)” value [11]?
Its value is 92%.

What about the “Population Fragmented Nuclei (%)” value [11] of the same compound?
Its value is 13%.

What about the “Population Healthy Nuclei (%)” value [11] of the same compound?
Its value is 10%.

What about the “Population Hoechst High Intensity Objects (%)” value [11] of the same compound?
The value was 26%.

And the “Population Membrane Permeable-Phenotype (%)” value [11]?
The value was 7%.

And the “Population Mitochondria Different-Phenotype (%)” value [11]?
The value was 100%.

And the “Population Mitotic Cells (%)” value [11]?
Its value is 7%.

What about the “Population Normal (%)” value [11] of the same compound?
The value was 73%.

What about the “Population Pyknosed Nuclei (%)” value [11] of the same compound?
The value was 75%.

And the “Population Tubulin-Different-Phenotype (%)” value [11]?
Its value is 82%.

What about the “Total Cell Count” value [11] of the same compound?
The value was 363.

What about the “Population Apoptotic (%)” value [12] of the same compound?
The value was 100%.

And the “Population Fragmented Nuclei (%)” value [12]?
The value was 5%.

And the “Population Healthy Nuclei (%)” value [12]?
Its value is 28%.

And the “Population Hoechst High Intensity Objects (%)” value [12]?
The value was 17%.

And the “Population Membrane Permeable-Phenotype (%)” value [12]?
Its value is 6%.

And the “Population Mitochondria Different-Phenotype (%)” value [12]?
Its value is 96%.

And the “Population Mitotic Cells (%)” value [12]?
The value was 0%.

What about the “Population Normal (%)” value [12] of the same compound?
The value was 82%.

What about the “Population Pyknosed Nuclei (%)” value [12] of the same compound?
The value was 66%.

What about the “Population Tubulin-Different-Phenotype (%)” value [12] of the same compound?
Its value is 57%.

And the “Total Cell Count” value [12]?
Its value is 139.
